# Source: PMC6619336 (Clinical Pharmacology in Drug Development, 2018)
# Read-outs that look alike come from different tables or passages of the source. Marks after values point to notes of the source that are not given here.
# Experiments:
# [1] = subjects with severe renal impairment; cited from earlier work
# VZV = settings: preclinical studies; cited from earlier work
# [2] = single 300‐mg (capsule) dose, day 1 of administration; study 15L‐CL‐003; cited from earlier work
# [3] = assay type: in vivo, human
# Summary of the method: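 Healthy men (n = 6) got one fasted oral 200 mg dose of 14C-labelled test compound (1.8 MBq) in water with 8% hydroxypropyl-β-cyclodextrin. Urine and feces were collected for 8 days. Expired air was sampled predose to 72 h and trapped in 1 N hyamine hydroxide with phenolphthalein. Urine and feces were homogenized, and radioactivity was read by liquid scintillation. Urinary parent was measured by LC-MS/MS. CL_R = Ae/AUC over the largest common quantifiable interval.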
# [4] = 300‐mg dose (capsule); mean ± SD; study 15L‐CL‐002; cited from earlier work
# cytochrome P450 (CYP) 3A = settings: cited from earlier work
# [5] = Safety and tolerability of single-dose amenamevir in healthy volunteers; assay type: in vivo, human; settings: single 200 mg dose; for subjects with treatment‐emergent AEs: 6 subjects dosed
# Summary of the method: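 Six healthy men aged 18–65 years received one fasted oral 200 mg dose and were monitored from screening through admission, discharge and a post-study visit. Adverse events were collected from spontaneous reports and non-leading questioning, coded with MedDRA v10.0, and graded for severity and treatment relation. Checks covered blood pressure, heart rate, ECG, physical examination, chemistry, hematology, urinalysis, serology and drug/alcohol screens.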
# [6] = Metabolic profiling of 14C-amenamevir in plasma, urine and feces; assay type: in vivo, human; settings: single oral 200 mg
# Summary of the method: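 After one fasted oral 200 mg dose of 14C-labelled test compound in 8% hydroxypropyl-β-cyclodextrin, healthy men gave plasma predose and at 0.5, 1, 2, 4, 6, 8, 10 and 12 h. Urine and fecal homogenates (stored at −70 °C) were also collected. Radiochromatograms were run by HPLC for all matrices. Urine and fecal metabolites were identified by LC-MS/MS.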
# [7] = subjects with moderate hepatic impairment; cited from earlier work
# [8] = 300‐mg dose (capsule); mean ± SD; study 15L‐CL‐001; cited from earlier work
# [9] = healthy volunteers, cited from earlier work
# [10] = assay type: in vivo, human; remark: listed apart in the source
# Summary of the method: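 Six healthy men were dosed fasted, orally, once at 200 mg of 14C-labelled test compound (1.8 MBq) in water with 8% hydroxypropyl-β-cyclodextrin. Blood was drawn predose and from 15 min to 72 h, kept on ice, and spun at 1500g for 10 min at 4 °C within 30 min. Plasma radioactivity was read by liquid scintillation and parent by LC-MS/MS. Parameters were noncompartmental, with values below LLOQ set to zero.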
# [11] = single oral 200 mg, n = 5, mean ± SD, 8 days of sampling
# [12] = ^14C‐radioactivity in plasma, single oral 200 mg, n = 6, mean ± SD
# [13] = ^14C‐radioactivity in whole blood, single oral 200 mg, n = 6, mean ± SD
# [14] = ^14C‐radioactivity, single oral 200 mg
structure (smiles),measurement,setting,value
Cc1cccc(C)c1N(CC(=O)Nc1ccc(-c2ncon2)cc1)C(=O)C1CCS(=O)(=O)CC1 [Amenamevir],renal clearance in severe renal impairment,[1],reduced renal clearance
same,activity against VZV compared with acyclovir and valacyclovir,VZV,more potent than acyclovir and valacyclovir
same,drug excreted in the urine,[2],11.07%
same,renal clearance,[2],2.45 L/h
same,CL renal,"[3]; human, urine and plasma, po, 200 mg",40.7 mL/min
same,dose eliminated by 168 hours after the dose,[3]; single oral 200 mg,> 95%
same,Ae expired air (cumulative recovery of ^14C‐radioactivity),"[3]; single oral 200 mg, N = 6, listed as 14C‐amenamevir",0%
same,Ae urine (cumulative recovery of ^14C‐radioactivity),"[3]; single oral 200 mg, N = 6, mean ± SD, 8 days of sampling",20.6 ± 4.0%
same,Ae feces (cumulative recovery of ^14C‐radioactivity),[3]; [11],74.6 ± 3.0 ^a %
same,Ae total (cumulative recovery of ^14C‐radioactivity),[3]; [11],95.3%
same,Ae total (cumulative recovery of ^14C‐radioactivity),"[3]; single oral 200 mg, n = 5, mean ± SD, 8 days of sampling, listed as 14C‐amenamevir",95.3 ± 1.8 ^a %
same,Cumulative Aelast (amenamevir excreted into urine),"[3]; unchanged amenamevir in urine by LC‐MS/MS, single oral 200 mg, N = 6, mean ± SD",20.9 ± 5.5 mg
same,half‐life,[4],7.85 ± 1.62 h
same,peak concentration of drug in blood plasma,[4],1093 ± 201 ng/mL
same,relation to CYP3A,cytochrome P450 (CYP) 3A,both a substrate and inducer
same,"clinical laboratory evaluations, vital signs, electrocardiogram recordings",[5],No clinically important abnormalities
same,"deaths, serious AEs, or AEs resulting in discontinuation",[5],"No deaths, serious AEs, or AEs resulting in discontinuation were reported"
same,subjects with treatment‐emergent AEs,[5],3
same,subjects with treatment‐emergent AEs,[5]; listed as amenamevir,Three
same,severity of AEs,[5]; all 3 AEs,mild
same,safety and tolerability,"[5]; healthy male subjects, n = 6",safe and well tolerated
same,share of the administered dose in feces,[6]; feces 0 to 72 hours after the dose,< 0.1%
same,share of the total radioactivity in plasma,[6]; plasma samples 0.5 to 12 hours after the dose,80%
same,share of the total radioactivity excreted in urine,[6]; urine 0–48 hours after the dose,approximately 55%
same,pharmacokinetic profile in moderate hepatic impairment,[7],not significantly altered
same,half‐life,[8],6.88 ± 0.56 h
same,peak concentration of drug in blood plasma,[8],1040 ± 264 ng/mL
same,dose proportionality of pharmacokinetics,[9],less than dose proportional
same,safety and tolerability,[9]; single doses of 5 to 2400 mg or 300 to 600 mg/day for 7 days,safe and well tolerated
same,AUCinf,[10]; [12],"10,997 ± 2530 ng · h/mL"
same,AUClast,[10]; [12],"10,076 ± 2912 ng · h/mL"
same,Cmax,[10]; [12],1041 ± 324 ng/mL
same,t½,[10]; [12],8.03 ± 0.81 h
same,tmax,"[10]; ^14C‐radioactivity in plasma, single oral 200 mg, n = 6, median (range)",1.00 (1.00–3.02) hours
same,AUCinf,[10]; [13],"10,425 ± 2265 ng · h/mL"
same,AUClast,[10]; [13],8530 ± 2263 ng·h/mL
same,Cmax,[10]; [13],919 ± 284 ng/mL
same,t½,[10]; [13],9.19 ± 2.13 h
same,tmax,"[10]; ^14C‐radioactivity in whole blood, single oral 200 mg, n = 6, median (range)",1.00 (1.00–2.00) hours
same,Whole blood:plasma ratio of AUCinf,[10]; [14],0.951
same,Whole blood:plasma ratio of AUClast,[10]; [14],0.852
same,Whole blood:plasma ratio of Cmax,[10]; [14],0.885
same,AUC(0-inf),"[10]; human, plasma, po, 200 mg",8820 ± 2510 ng·h/mL
same,AUC(0-t),"[10]; human, plasma, po, 200 mg",8690 ± 2490 ng·h/mL
same,Cmax,"[10]; human, plasma, po, 200 mg",1020 ± 404 ng/mL
same,half-life,"[10]; human, plasma, po, 200 mg",7.65 ± 0.49 h
same,tmax,"[10]; human, plasma, po, 200 mg",1.5 h
